ChEMBL document CHEMBL1641494, “Modulation of PPAR subtype selectivity. Part 2: Transforming PPARα/γ dual agonist into α selective PPAR agonist through bioisosteric modification” (Bioorg Med Chem Lett, 2011)
Blank lines part the entries; values can stand above or below the compound they belong to. Calls of active or inactive are those of the source. The calls are words filed in the database; no cut-off is given here.

Key:
[1] = target: T1, Peroxisome proliferator-activated receptor alpha (Homo sapiens) (UniProt Q07869); experiment: Agonist activity at human PPARalpha in human HepG2 cells co-transfected with PPRE3-TK-luc assessed as induction of transactivation activity at 10 uM by luciferase reporter gene assay relative to control; assay type: functional, cell-based
T1 sequence (whole entry): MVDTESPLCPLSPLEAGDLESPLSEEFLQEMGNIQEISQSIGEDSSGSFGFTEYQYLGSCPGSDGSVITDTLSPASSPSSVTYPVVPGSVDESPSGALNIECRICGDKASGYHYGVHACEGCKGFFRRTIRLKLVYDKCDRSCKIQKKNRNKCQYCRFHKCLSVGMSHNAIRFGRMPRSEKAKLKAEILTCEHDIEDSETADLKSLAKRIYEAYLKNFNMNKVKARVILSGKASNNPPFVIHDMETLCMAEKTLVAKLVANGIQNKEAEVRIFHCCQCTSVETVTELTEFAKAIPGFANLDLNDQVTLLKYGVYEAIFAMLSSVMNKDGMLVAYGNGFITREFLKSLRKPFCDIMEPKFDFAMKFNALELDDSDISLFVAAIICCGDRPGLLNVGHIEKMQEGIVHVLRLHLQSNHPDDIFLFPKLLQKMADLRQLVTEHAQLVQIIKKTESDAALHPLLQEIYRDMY
How it was run: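 HepG2 cells were transfected with pSG5 vector carrying human PPARα cDNA and co-transfected with PPRE3-TK-luc. Firefly luciferase was read and normalised to β-galactosidase activity measured in an ELISA reader. Compound was tested at 10 µM. Results are expressed as fold induction versus vehicle (1% DMSO).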

Mus musculus [2] = experiment: Antihyperglycemic activity in db/db mouse assessed as reduction of serum glucose level at 30 mg/kg, po qd for 7 days relative to control; assay type: functional; parameters: scale not given: the % may be the effect or the level left
How it was run: (§1)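 Male db/db mice aged 6–8 weeks were dosed orally once daily for 7 days. Serum triglycerides and glucose were then measured. Results are expressed as % change versus vehicle-treated controls (n = 6).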

Rattus norvegicus [3] = experiment: Antihyperlipidemic activity in Sprague-Dawley rat assessed as reduction of serum total cholesterol level at 30 mg/kg, po qd for 14 days relative to control; assay type: functional; parameters: scale not given: the % may be the effect or the level left
How it was run: (§2)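 Male Sprague–Dawley rats were fed a high-cholesterol diet for 15 days, then given vehicle or compound by oral gavage once daily for 14 days. Serum TG, total cholesterol, LDL-C and HDL-C were measured. Results are expressed as % change versus vehicle (n = 9).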

Rattus norvegicus [4] = experiment: Antihyperlipidemic activity in Sprague-Dawley rat assessed as reduction of serum LDL-cholesterol level at 30 mg/kg, po qd for 14 days relative to control; assay type: functional; parameters: scale not given: the % may be the effect or the level left; how it was run: as §2
Rattus norvegicus [5] = experiment: Antihyperlipidemic activity in Sprague-Dawley rat assessed as increase of serum HDL-cholesterol level at 30 mg/kg, po qd for 14 days relative to control; assay type: functional; how it was run: as §2
[6] = Half life in Wistar rat at 30 mg/kg, po; assay type: ADME, organism-based; parameters: dose 30 mg/kg, route oral; details: in vivo
How it was run: (§3)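 Single oral dose of 30 mpk to fasted male Wistar rats (n = 6). Plasma concentrations were measured by LC–MS, and Tmax, Cmax, T1/2 and AUC(0–∞) were derived. Values are given as mean ± SD.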

[7] = Tmax in Wistar rat at 30 mg/kg, po; assay type: ADME, organism-based; parameters: dose 30 mg/kg, route oral; details: in vivo; how it was run: as §3
Mus musculus [8] = experiment: Antihyperlipidemic activity in db/db mouse assessed as reduction of serum triglycerides level at 30 mg/kg, po qd for 7 days relative to control; assay type: functional; parameters: scale not given: the % may be the effect or the level left; how it was run: as §1
Rattus norvegicus [9] = experiment: Antihyperlipidemic activity in Sprague-Dawley rat assessed as reduction of serum triglycerides level at 30 mg/kg, po qd for 14 days relative to control; assay type: functional; parameters: scale not given: the % may be the effect or the level left; how it was run: as §2
[10] = AUC (0 to infinity) in Wistar rat at 30 mg/kg, po; assay type: ADME, organism-based; parameters: time infinity, dose 30 mg/kg, route oral; details: plasma; how it was run: as §3
Rattus norvegicus [11] = experiment: Antihyperlipidemic activity in Sprague-Dawley rat assessed as reduction of serum LDL-cholesterol level at 3 mg/kg, po qd for 14 days relative to control; assay type: functional; parameters: scale not given: the % may be the effect or the level left; how it was run: as §2
Mus musculus [12] = experiment: Antihyperglycemic activity in db/db mouse assessed as reduction of serum glucose level at 3 mg/kg, po qd for 7 days relative to control; assay type: functional; parameters: scale not given: the % may be the effect or the level left; how it was run: as §1
Mus musculus [13] = experiment: Antihyperlipidemic activity in db/db mouse assessed as reduction of serum triglycerides level at 3 mg/kg, po qd for 7 days relative to control; assay type: functional; parameters: scale not given: the % may be the effect or the level left; how it was run: as §1
Rattus norvegicus [14] = experiment: Antihyperlipidemic activity in Sprague-Dawley rat assessed as reduction of serum total cholesterol level at 3 mg/kg, po qd for 14 days relative to control; assay type: functional; parameters: scale not given: the % may be the effect or the level left; how it was run: as §2
Rattus norvegicus [15] = experiment: Antihyperlipidemic activity in Sprague-Dawley rat assessed as reduction of serum triglycerides level at 3 mg/kg, po qd for 14 days relative to control; assay type: functional; parameters: scale not given: the % may be the effect or the level left; how it was run: as §2
Rattus norvegicus [16] = experiment: Antihyperlipidemic activity in Sprague-Dawley rat assessed as increase of serum HDL-cholesterol level at 3 mg/kg, po qd for 14 days relative to control; assay type: functional; how it was run: as §2
[17] = Cmax in Wistar rat at 30 mg/kg, po; assay type: ADME, organism-based; parameters: dose 30 mg/kg, route oral; details: in vivo; how it was run: as §3

SMILES: C/C(=N\OCCOc1ccc(C[C@H]2CO[C@@](C)(C(=O)O)OC2)cc1)c1ccc(F)cc1
fold change (FC) [1]: 10.5

SMILES: Cc1ccc(-c2nc(CCCC[C@H]3CO[C@@](C)(C(=O)O)OC3)c(C)o2)cc1
Activity (Mus musculus [2]): -43%
Activity (Rattus norvegicus [3]): -49%
Activity (Rattus norvegicus [4]): -58%
Activity (Rattus norvegicus [5]): 62%
half-life [6]: 1.99 h
Tmax [7]: 0.65 h
Activity (Mus musculus [8]): -54%
fold change (FC) [1]: 12.7
Activity (Rattus norvegicus [9]): -51%

SMILES: C/C(=N\OCCOc1ccc(C[C@H]2CO[C@@](C)(C(=O)O)OC2)cc1)c1ccc(S(C)(=O)=O)cc1
fold change (FC) [1]: 1.37

SMILES: C/C(=N\OCCOc1ccc(C[C@H]2CO[C@@](C)(C(=O)O)OC2)cc1)c1ccc2c(c1)CCCC2
fold change (FC) [1]: 1.63

SMILES: C/C(=N\OCCOc1ccc(C[C@H]2CO[C@@](C)(C(=O)O)OC2)cc1)c1ccc(OC(F)(F)F)cc1
fold change (FC) [1]: 3.48

SMILES: C/C(=N\OCCOc1ccc(C[C@H]2CO[C@@](C)(C(=O)O)OC2)cc1)c1ccc(C(F)(F)F)cc1
fold change (FC) [1]: 5.79

SMILES: C/C(=N\OCCOc1ccc(C[C@H]2CO[C@@](C)(C(=O)O)OC2)cc1)c1ccc(C)cc1
fold change (FC) [1]: 10.8

SMILES: CN(CCOc1ccc(CC2SC(=O)NC2=O)cc1)c1ccccn1 (configuration not stated)
fold change (FC) [1]: inactive

Now from value to compound, other results behind:

fold change (FC) [1]: 2.36
SMILES: C/C(=N\OCCOc1ccc(C[C@H]2CO[C@@](C)(C(=O)O)OC2)cc1)c1cccnc1

fold change (FC) [1]: 3.61
SMILES: COc1ccc(/C(C)=N/OCCOc2ccc(C[C@H]3CO[C@@](C)(C(=O)O)OC3)cc2)cc1OC

fold change (FC) [1]: 1.76
SMILES: C/C(=N\OCCOc1ccc(C[C@H]2CO[C@@](C)(C(=O)O)OC2)cc1)c1ccc2ccccc2c1

AUC(0-inf) [10]: 1420 ng·h/mL
half-life [6]: 14 h
Tmax [7]: 0.61 h
fold change (FC) [1]: 15
Cmax [17]: 120 ng/mL
SMILES: COc1ccc(/C(C)=N/OCCOc2ccc(C[C@H]3CO[C@@](C)(C(=O)O)OC3)cc2)cc1
Activity (Rattus norvegicus [11]): -68%
Activity (Mus musculus [12]): -45%
Activity (Mus musculus [13]): -53%
Activity (Rattus norvegicus [14]): -56%
Activity (Rattus norvegicus [15]): -54%
Activity (Rattus norvegicus [16]): 68%

fold change (FC) [1]: 10.8
SMILES: C/C(=N\OCCOc1ccc(C[C@H]2CO[C@@](C)(C(=O)O)OC2)cc1)c1ccccc1

fold change (FC) [1]: 14.7
SMILES: Cc1ccc(-c2nc(COc3ccc(C[C@H]4CO[C@@](C)(C(=O)O)OC4)cc3)c(C)o2)cc1
